According to ChEMBL document CHEMBL2417491, “Design, synthesis and biological evaluation of aryl pyrimidine derivatives as potential leishmanicidal agents” (Bioorg Med Chem Lett, 2013):
The source made the active and inactive calls. The rule behind the calls is not given here.

Experiments:
Syrian golden hamster = experiment: Toxicity in golden hamster at 50 mg/kg, ip; type: organism-based, Mesocricetus auratus; parameters: dose 50 mg/kg, route intraperitoneal; conditions: in vivo
Leishmania donovani [1] = experiment: Antileishmanial activity against Leishmania donovani infected in golden hamster assessed as inhibition of parasite multiplication at 50 mg/kg, ip for 5 days measured after 7 days by Giemsa staining-based assay; type: functional; conditions: for inhibition in vivo at 50 mg/kg: route intraperitoneal
Outline: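 Hamsters infected with L. donovani received test compounds at 50 mg/kg/day ip for 5 days, starting after the infection was established. Parasite burden was determined by Giemsa staining. Efficacy was expressed as percent inhibition, comparing treated animals, untreated animals and the initial count in treated animals.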

[2] = (§1) Selectivity index, ratio of CC50 for African green monkey Vero cells to IC50 for Leishmania donovani amastigotes; type: functional
Outline: (§2)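 Calculated as CC₅₀ on Vero cells divided by IC₅₀ on L. donovani intramacrophage amastigotes. Both values come from 72 h assays: MTT for Vero cells and a luciferase reporter for amastigotes.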

[3] = Cytotoxicity against African green monkey Vero cells after 72 hrs by MTT assay; type: cell-based; conditions: chlorocebus sabaeus
Outline: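 Monkey kidney Vero cells were exposed to compounds for 72 h. Viable cells were detected with MTT, and CC₅₀ was estimated by the Huber & Koella method. Values are the mean of two independent experiments.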

Leishmania donovani [4] = experiment: Antileishmanial activity against Leishmania donovani amastigotes infected in mouse J774A1 cells after 72 hrs by luciferase reporter gene assay; type: functional, organism-based; conditions: J774.A1, 72 h
Outline: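 Macrophage cells were seeded at 4 × 10³ per well, held 24 h in a CO₂ incubator, and then infected with 4 × 10⁴ promastigotes, which transform into intracellular amastigotes. Compounds were added at 0.62–40 and incubated 72 h. Read-out was luminescence after Steady-Glo addition, with inhibition derived against untreated controls. IC₅₀ is the mean of two independent experiments.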

Leishmania donovani [5] = experiment: Antileishmanial activity against Leishmania donovani infected in golden hamster assessed as inhibition of parasite multiplication at 30 mg/kg, po for 5 days measured after 7 days by Giemsa staining-based assay; type: functional
Leishmania donovani [6] = experiment: Antileishmanial activity against Leishmania donovani infected in golden hamster assessed as inhibition of parasite multiplication at 40 mg/kg, ip for 5 days measured after 7 days by Giemsa staining-based assay; type: functional, organism-based; parameters: dose 40 mg/kg
Outline: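 Reference-drug arm in the L. donovani-infected hamster model, dosed at 40 mg/kg ip daily for 5 days. After the infection was established, parasite burden was assessed by Giemsa staining. Percent inhibition came from comparing treated with untreated animals and with the initial count in treated animals.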

Vero = experiment: as §1; type: functional; outline: as §2
[7] = Cytotoxicity against mouse J774A1 cells after 72 hrs; type: cell-based; conditions: j774.a1, 72 h

For COc1ccc(Nc2cc(/C=C/c3ccc(OC4CCCCO4)cc3)nc(N)n2)cc1 (stereo not given), the Activity (Syrian golden hamster) was “Non-toxic”, the inhibition in vivo at 50 mg/kg (Leishmania donovani [1]) was 78.2% and the “Ratio CC50/IC50” value [2] was 128. It also gave a CC50 at 72 h [3] of 345 µM and an IC50 (Leishmania donovani [4]) of 2.7 µM.

With COc1cc(/C=C/c2cc(SC)nc(N)n2)ccc1O the Activity (Syrian golden hamster) was “Non-toxic”.

With COc1ccc(Nc2cc(/C=C/c3ccc(OCc4ccccc4)cc3)nc(N)n2)cc1 the Activity (Syrian golden hamster) was “Non-toxic”, the inhibition in vivo at 50 mg/kg (Leishmania donovani [1]) was 78.1% and the “Ratio CC50/IC50” value [2] was 116. For the same compound, the CC50 at 72 h [3] was 57.8 µM and the IC50 (Leishmania donovani [4]) was 0.5 µM.

With CSc1cc(/C=C/c2ccc(OS(=O)(=O)[O-])cc2)nc(N)n1.[Na+] the Activity (Syrian golden hamster) was “Non-toxic”, the inhibition in vivo at 50 mg/kg (Leishmania donovani [1]) was 55.1% and the “Ratio CC50/IC50” value [2] was 48. It also gave a CC50 at 72 h [3] of 301 µM and an IC50 (Leishmania donovani [4]) of 6.3 µM.

In the case of CCOc1cc(/C=C/c2cc(SC)nc(N)n2)ccc1OC1CCCCO1 (stereo not given), the Activity (Syrian golden hamster) is reported as “Non-toxic”, the inhibition in vivo at 50 mg/kg (Leishmania donovani [1]) is reported as 33.5% and the “Ratio CC50/IC50” value [2] is reported as 19. The CC50 at 72 h [3] was 248 µM and the IC50 (Leishmania donovani [4]) was 12.9 µM.

In the case of CCCCCCCCCCCCCCCCOP(=O)([O-])OCC[N+](C)(C)C [MILTEFOSINE], the inhibition in vivo at 30 mg/kg (Leishmania donovani [5]) is reported as 98.1% and the “Ratio CC50/IC50” value [2] is reported as 4.

With CSc1cc(/C=C/c2ccc(OC3CCCCO3)cc2)nc(N)n1 (stereo not given) the Activity (Syrian golden hamster) was “Non-toxic”, the inhibition in vivo at 50 mg/kg (Leishmania donovani [1]) was 54.4% and the “Ratio CC50/IC50” value [2] was 34. For the same compound, the CC50 at 72 h [3] was 122 µM and the IC50 (Leishmania donovani [4]) was 3.6 µM.

For Sodium stibogluconate, the inhibition (Leishmania donovani [6]) was 88.5% and the Ratio CC50/IC50 (Vero) was > 7.

In the case of COc1cc(/C=C/c2cc(SC)nc(N)n2)cc(OC)c1OC, the Activity (Syrian golden hamster) is reported as “Non-toxic”, the inhibition (Leishmania donovani [1]) is reported as “inactive” and the IC50 (Leishmania donovani [4]) is reported as > 40 µM.

In the case of CSc1cc(/C=C/c2ccc(OCc3ccccc3)cc2)nc(N)n1, the Activity [7] is reported as “Non-toxic”, the Activity (Syrian golden hamster) is reported as “Non-toxic” and the inhibition in vivo at 50 mg/kg (Leishmania donovani [1]) is reported as 88.4%. For the same compound, the “Ratio CC50/IC50” value [2] was 188, the CC50 at 72 h [3] was 376 µM and the IC50 (Leishmania donovani [4]) was 2 µM.

In the case of COc1ccc(/C=C/c2cc(SC)nc(N)n2)cc1, the Activity (Syrian golden hamster) is reported as “Non-toxic”, the inhibition in vivo at 50 mg/kg (Leishmania donovani [1]) is reported as 54.4% and the “Ratio CC50/IC50” value [2] is reported as 27. For the same compound, the CC50 at 72 h [3] was 250 µM and the IC50 (Leishmania donovani [4]) was 9.1 µM.

For COc1ccc(/C=C/c2cc(SC)nc(N)n2)cc1OC, the Activity (Syrian golden hamster) was “Non-toxic”, the inhibition in vivo at 50 mg/kg (Leishmania donovani [1]) was 47.1% and the “Ratio CC50/IC50” value [2] was 62. For the same compound, the CC50 at 72 h [3] was 125 µM and the IC50 (Leishmania donovani [4]) was 2 µM.

In the case of CSc1cc(/C=C/c2ccc(O)cc2)nc(N)n1, the Activity (Syrian golden hamster) is reported as “Non-toxic”.
